In ChEMBL document CHEMBL1949593, “Stilbene-chalcone hybrids: design, synthesis, and evaluation as a new class of antimalarial scaffolds that trigger cell death through stage specific apoptosis” (J Med Chem, 2012):

Legend:
[1] = test system: Plasmodium falciparum; experiment: Antimalarial activity against ring stage chloroquine-sensitive Plasmodium falciparum 3D7 infected in human O positive erythrocytes after 48 hrs by SYBR green 1 fluorescence assay; assay type: functional, organism-based; conditions: 3D7, 48 h
Procedure, shortened: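 P. falciparum 3D7 in O+ human erythrocytes in complete RPMI with Albumax at 37 °C under 5% O2/5% CO2. Culture was sorbitol-synchronized to rings and plated at 2% hematocrit, 1% parasitemia. Drug range was 0–100 μM with 0.4% final DMSO, in triplicate. After 48 h, SYBR Green I fluorescence was read (ex 497/em 520 nm). IC50 was taken by visual matching of 50% growth inhibition.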

[2] = Inhibition of Plasmodium falciparum falcipain-2 using benzyloxycarbonyl-Phe-Arg-7-amino-4-methyl coumarin hydrochloride as substrate preincubated for 10 mins prior substrate addition by fluorimetric assay
Procedure, shortened: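 Recombinant falcipain-2 (2 μg) was preincubated 10 min at room temperature with or without compound, in triplicate. Buffer was 100 mM sodium acetate pH 5.5 with 10 mM DTT and 1% final DMSO. Z-Phe-Arg-AMC was then added at 10 μM final. AMC release was read at ex 355/em 460 nm. IC50 was taken by visual matching of 50% inhibition.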

[3] = Resistance index, ratio of IC50 for ring stage chloroquine-resistant Plasmodium falciparum Dd2 to IC50 for ring stage chloroquine-sensitive Plasmodium falciparum 3D7; assay type: functional
[4] = test system: Plasmodium falciparum; experiment: Antimalarial activity against ring stage chloroquine-resistant Plasmodium falciparum Dd2 infected in human O positive erythrocytes after 48 hrs by SYBR green 1 fluorescence assay; assay type: functional, organism-based; conditions: Dd2, 48 h
Procedure, shortened: (§1)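 Ring-stage cultures were sorbitol-synchronized in O+ human erythrocytes in RPMI 1640 with 0.5% Albumax, hypoxanthine and gentamicin, then plated at 2% hematocrit and 1% parasitemia. Drugs were tested at 0–100 μM (final DMSO 0.4%) in triplicate for 48 h at 37 °C under 5% O2/5% CO2/90% N2. Read-out was SYBR Green I (ex 497/em 520 nm). IC50 was read visually as 50% growth inhibition, with chloroquine as control.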

[5] = test system: Plasmodium falciparum; experiment: Antimalarial activity against ring stage chloroquine-resistant Plasmodium falciparum INDO infected in human O positive erythrocytes after 48 hrs by SYBR green 1 fluorescence assay; assay type: functional, organism-based; procedure, shortened: as §1
[6] = Therapeutic index, ratio of IC50 for human HeLa cells to IC50 for ring stage chloroquine-sensitive Plasmodium falciparum 3D7; assay type: cell-based; conditions: read-out: Ratio IC50
Procedure, shortened: (§2)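 HeLa or L929 fibroblasts were seeded at 10^4 cells per well in RPMI with 10% FBS, left overnight, then exposed 24 h at 37 °C, 5% CO2. MTT was added for 3 h; formazan was dissolved in DMSO and read at 570 nm. IC50 came from dose–response curves. Index = IC50(mammalian)/IC50(Pf 3D7, SYBR Green assay).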

[7] = Resistance index, ratio of IC50 for ring stage chloroquine-resistant Plasmodium falciparum INDO to IC50 for ring stage chloroquine-sensitive Plasmodium falciparum 3D7; assay type: functional
[8] = Therapeutic index, ratio of IC50 for […] cells to IC50 for ring stage chloroquine-sensitive Plasmodium falciparum 3D7; assay type: cell-based; conditions: mouse, read-out: Ratio IC50; procedure, shortened: as §2

| SMILES | IC50 [1] [µM] | IC50 [2] [µM] | Ratio IC50 [3] | IC50 [4] [µM] | IC50 [5] [µM] | selectivity ratio [6] | Ratio IC50 [7] | selectivity ratio [8] |
| --- | --- | --- | --- | --- | --- | --- | --- | --- |
| O=C(/C=C/c1c[nH]c2ccc(Cl)cc12)c1ccc(/C=C/c2ccccc2)cc1 | 25.6 |  |  |  |  |  |  |  |
| COc1cc(OC)c(OC)cc1/C=C/C(=O)c1ccc(/C=C/c2ccc(O)c(O)c2)cc1 | 4.2 | 19 | 1.7 | 7.1 | 4.6 | > 23.8 | 1.1 | 7.6 |
| COc1cc(/C=C/c2ccc(C(=O)/C=C/c3ccc(OC)c(OC)c3OC)cc2)cc(OC)c1O | 4.9 | 70 | 1.1 | 5.39 | 5.88 | > 43 | 1.2 | > 43 |
| O=C(/C=C/c1ccco1)c1ccc(/C=C/c2ccccc2)cc1 | > 100 |  |  |  |  |  |  |  |
| COc1cc(OC)c(OC)cc1/C=C/C(=O)c1ccc(/C=C/c2ccccc2)cc1 | 18 |  |  |  |  |  |  |  |
| COc1ccc(C(=O)/C=C/c2ccc(/C=C/c3ccc(O)c(OC)c3)cc2)cc1 | 66 |  |  |  |  |  |  |  |
| COc1cc(OC)c(OC)cc1/C=C/C(=O)c1ccc(/C=C/c2cc(OC)c(OS(=O)(=O)c3ccc(C)cc3)c(OC)c2)cc1 | > 100 |  |  |  |  |  |  |  |
| COc1cc(OC)c(OC)cc1/C=C/C(=O)c1ccc(O)cc1 | 61 |  |  |  |  |  |  |  |
| COc1ccc(/C=C/C(=O)c2ccc(/C=C/c3ccc(O)c(OC)c3)cc2)cc1 | 34 |  |  |  |  |  |  |  |
| COc1cc(OC)c(C(=O)/C=C/c2ccc(/C=C/c3cc(OC)c(O)c(OC)c3)cc2)cc1OC | 4.3 | 100 | 0.7 | 3.01 | 2.58 | > 46.5 | 0.6 | 8.4 |
| COc1cc(/C=C/c2ccc(C(=O)/C=C/c3cc(OC)c(OC)cc3OC)cc2)ccc1O | 5.3 | 23 | 0.7 | 3.71 | 2.65 | > 37.7 | 0.5 | 4.7 |
| COc1cc(OC)c(OC)cc1/C=C/C(=O)c1cccc(C(=O)/C=C/c2cc(OC)c(OC)cc2OC)c1 | 2.8 |  |  |  |  |  |  |  |
